Assay results: ChEMBL document CHEMBL3272173, “Synthesis and biological activity of peptide antagonists of luliberin (luteinizing hormone-releasing hormone)” (J Med Chem, 1979)
Where “and” joins values, the source holds several entries; their conditions need not be identical. Equal entries are not always repeated. Peptide text beside a SMILES is read from it. * marks the point of attachment. Cbz = O=C(OCc1ccccc1)*; Boc = CC(C)(C)OC(=O)*; NHBn = c1ccc(CN*)cc1; Bn = c1ccc(C*)cc1

Assays:
[1] = molecular target: T1, Gonadotropin-releasing hormone receptor (Rattus norvegicus) (UniProt P30969); experiment: In vitro antagonist activity at GNRHR in CD rat anterior pituitary gland assessed as inhibition of LH-RH-stimulated LH release at compound to LH-RH molar ratio of 20 after 4 hrs by radioimmunoassay; conditions: concentration not given here
T1 sequence (whole entry): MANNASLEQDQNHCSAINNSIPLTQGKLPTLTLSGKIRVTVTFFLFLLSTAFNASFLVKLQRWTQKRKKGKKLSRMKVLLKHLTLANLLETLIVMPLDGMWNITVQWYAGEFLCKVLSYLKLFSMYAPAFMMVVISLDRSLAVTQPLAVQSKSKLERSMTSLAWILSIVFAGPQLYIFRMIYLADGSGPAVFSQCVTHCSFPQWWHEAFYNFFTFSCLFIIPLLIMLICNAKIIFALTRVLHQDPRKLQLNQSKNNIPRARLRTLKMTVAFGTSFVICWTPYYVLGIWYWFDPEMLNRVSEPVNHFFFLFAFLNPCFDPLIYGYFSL
Procedure, shortened: (§1)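 Anterior pituitaries from diestrus CD rats (200-250 g) were dissociated enzymatically (collagenase, hyaluronidase, then Viokase). Cells were cultured 4 days at 1.67 × 10^5 cells/mL in DME with 10% horse serum and 2.5% fetal calf serum, then washed serum-free. Duplicate cultures received LH-RH (2-5 × 10^-10 M) with a single analogue concentration in serum-free DME for 4 h at 37 °C. LH in the medium was measured by RIA and reported as % inhibition of LH-RH-stimulated release.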

[2] = molecular target: T1, Gonadotropin-releasing hormone receptor (Rattus norvegicus); experiment: In vitro antagonist activity at GNRHR in CD rat anterior pituitary gland assessed as inhibition of LH-RH-stimulated LH release at compound to LH-RH molar ratio of 10 after 4 hrs by radioimmunoassay; conditions: concentration not given here; procedure, shortened: as §1
[3] = molecular target: T1, Gonadotropin-releasing hormone receptor (Rattus norvegicus); experiment: In vitro antagonist activity at GNRHR in CD rat anterior pituitary gland assessed as ratio of molar concentration of compound to LH-RH for inhibition of LH-RH-stimulated LH release after 4 hrs by radioimmunoassay
Procedure, shortened: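 Monolayers were cultured 4 days from dissociated anterior pituitary cells of diestrus CD rats. They were exposed in duplicate to LH-RH (2-5 × 10^-10 M) plus multiple analogue concentrations in serum-free DME for 4 h at 37 °C. LH in the medium was measured by radioimmunoassay. The ED50 molar ratio is the analogue:LH-RH molar ratio giving 50% inhibition of LH-RH-stimulated LH release.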

Rattus norvegicus [4] = experiment: Antiovulatory activity in CD rat assessed as blockade of ovulation at 1 mg, sc administered as six doses at 1200, 1230, 1300, 1350, 1400 and 1450 hrs during proestrus stage measured during estrus stage by dissecting microscopic analysis; type: functional
Procedure, shortened: (§2)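 Cycling Charles River CD rats were given six subcutaneous injections of analogue in 0.1 mL propylene glycol on the afternoon of proestrus, and controls received vehicle alone. Rats were killed the next morning (estrus). Ovulating animals were scored and ova in the oviducts were counted under a dissecting microscope.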

Rattus norvegicus [5] = experiment: Antiovulatory activity in sc dosed CD rat assessed as blockade of ovulation administered as six doses at 1200, 1230, 1300, 1350, 1400 and 1450 hrs during proestrus stage measured during estrus stage by dissecting microscopic analysis; type: functional; procedure, shortened: as §2
[6] = molecular target: T1, Gonadotropin-releasing hormone receptor (Rattus norvegicus); experiment: In vitro antagonist activity at GNRHR in CD rat anterior pituitary gland assessed as inhibition of LH-RH-stimulated LH release at compound to LH-RH molar ratio of 2800 after 4 hrs by radioimmunoassay; conditions: concentration not given here; procedure, shortened: as §1
[7] = molecular target: T1, Gonadotropin-releasing hormone receptor (Rattus norvegicus); experiment: In vitro antagonist activity at GNRHR in CD rat anterior pituitary gland assessed as inhibition of LH-RH-stimulated LH release at compound to LH-RH molar ratio of 10000 after 4 hrs by radioimmunoassay; conditions: concentration not given here; procedure, shortened: as §1
[8] = molecular target: T1, Gonadotropin-releasing hormone receptor (Rattus norvegicus); experiment: In vitro antagonist activity at GNRHR in CD rat anterior pituitary gland assessed as inhibition of LH-RH-stimulated LH release at compound to LH-RH molar ratio of 100 after 4 hrs by radioimmunoassay; conditions: concentration not given here; procedure, shortened: as §1

inhibition [1] [%]	inhibition [2] [%]	ED50 [3]	inhibition [6] [%]	inhibition [7] [%]	inhibition [8] [%]	Compound	inhibition (INH) (Rattus norvegicus [4]) [%]	ED50 (Rattus norvegicus [5]) [mg]
71	62	2.7 molar ratio and 1.3 molar ratio	–	–	–	CC(=O)O.CCNC(=O)[C@@H]1CCCN1C(=O)[C@H](CCCNC(=N)N)NC(=O)[C@H](CC(C)C)NC(=O)[C@@H](Cc1ccccc1)NC(=O)[C@H](Cc1ccc(O)cc1)NC(=O)[C@H](CO)NC(=O)[C@H](Cc1c[nH]c2ccccc12)NC(=O)[C@H](CCC(=O)NCc1ccccc1)NC(=O)OCc1ccccc1	0	>1
–	–	–	40	–	–	CCNC(=O)[C@@H]1CCCN1C(=O)[C@H](CCCNC(=N)N)NC(=O)[C@H](CC(C)C)NC(=O)CNC(=O)[C@H](Cc1ccc(O)cc1)NC(=O)[C@H](CO)NC(=O)[C@H](Cc1c[nH]c2ccccc12)NC(=O)[C@H](COCc1ccccc1)NC(=O)OC(C)(C)C (Boc-S(Bn)WSYGLRP-NHEt)	–	–
100	–	–	–	–	–	CC(=O)O.CCNC(=O)[C@@H]1CCCN1C(=O)[C@H](CCCNC(=N)N)NC(=O)[C@H](CC(C)C)NC(=O)[C@@H](Cc1ccc(OC)cc1)NC(=O)[C@H](Cc1ccc(O)cc1)NC(=O)[C@H](CO)NC(=O)[C@H](Cc1c[nH]c2ccccc12)NC(=O)[C@H](COCc1ccccc1)NC(=O)OCc1ccccc1	100	0.1
100	–	3 molar ratio	–	–	–	CCNC(=O)[C@@H]1CCCN1C(=O)[C@H](CCCNC(=N)N)NC(=O)[C@H](CC(C)C)NC(=O)[C@@H](Cc1ccccc1)NC(=O)[C@H](Cc1ccc(O)cc1)NC(=O)[C@H](CO)NC(=O)[C@H](Cc1c[nH]c2ccccc12)NC(=O)[C@H](CC(C)C)NC(=O)OCc1ccccc1.Cl	0	>1
–	–	–	–	42	–	H-HWSYGLRPG-NH2	–	–
–	–	–	–	15	–	H-WSYGLRPG-NH2	–	–
–	–	350 molar ratio	–	–	88	CCNC(=O)[C@@H]1CCCN1C(=O)[C@H](CCCNC(=N)N)NC(=O)[C@H](CC(C)C)NC(=O)CNC(=O)[C@H](Cc1ccc(O)cc1)NC(=O)[C@H](CO)NC(=O)[C@H](Cc1c[nH]c2ccccc12)NC(=O)[C@H](CCC(=O)NCc1ccccc1)NC(=O)OCc1ccccc1.Cl (Cbz-E(NHBn)WSYGLRP-NHEt)	20	>1
–	–	–	51	–	–	CCNC(=O)[C@@H]1CCCN1C(=O)[C@H](CCCNC(=N)N)NC(=O)[C@H](CC(C)C)NC(=O)CNC(=O)[C@H](Cc1ccc(O)cc1)NC(=O)[C@H](CO)NC(=O)[C@H](Cc1c[nH]c2ccccc12)NC(=O)[C@@H](CC(C)C)NC(=O)OCc1ccccc1	–	–
–	–	3.9 molar ratio	–	–	100	CCNC(=O)[C@@H]1CCCN1C(=O)[C@H](CCCNC(=N)N)NC(=O)[C@H](CC(C)C)NC(=O)[C@@H](Cc1c[nH]c2ccccc12)NC(=O)[C@H](Cc1ccc(O)cc1)NC(=O)[C@H](CO)NC(=O)[C@H](Cc1c[nH]c2ccccc12)NC(=O)[C@H](CCC(N)=O)NC(=O)OCc1ccccc1.Cl	20	>1
–	–	–	76	–	–	CC(C)C[C@H](NC(=O)CNC(=O)[C@H](Cc1ccc(O)cc1)NC(=O)[C@H](CO)NC(=O)[C@H](Cc1c[nH]c2ccccc12)NC(=O)[C@@H](Cc1ccccc1)NC(=O)OCc1ccccc1)C(=O)N[C@@H](CCCNC(=N)N)C(=O)N1CCC[C@H]1C(=O)NCC(N)=O.Cl	0	>1
–	–	20 molar ratio	86	–	–	CCNC(=O)[C@@H]1CCCN1C(=O)[C@H](CCCNC(=N)N)NC(=O)[C@H](CC(C)C)NC(=O)[C@@H](CCCNC(=N)N)NC(=O)[C@H](Cc1ccc(O)cc1)NC(=O)[C@H](CO)NC(=O)[C@H](Cc1c[nH]c2ccccc12)NC(=O)[C@H](CCC(N)=O)NC(=O)OCc1ccccc1.Cl	0	>1
–	–	–	–	60	–	CC(C)C[C@H](NC(=O)CNC(=O)[C@H](Cc1ccc(O)cc1)NC(=O)[C@H](CO)NC(=O)[C@H](Cc1c[nH]c2ccccc12)NC(=O)[C@@H]1CCC(=O)N1)C(=O)N[C@@H](CCCNC(=N)N)C(=O)N1CCC[C@H]1C(=O)NCC(N)=O (HELM PEPTIDE1{[Glp].W.S.Y.G.L.R.P.G.[am]}$$$$V2.0)	–	–
100	–	5.9 molar ratio	–	–	–	CC(=O)O.CC(C)C[C@H](NC(=O)[C@@H](Cc1ccccc1)NC(=O)[C@H](Cc1ccc(O)cc1)NC(=O)[C@H](CO)NC(=O)[C@H](Cc1c[nH]c2ccccc12)NC(=O)[C@H](COCc1ccccc1)NC(=O)OCc1ccccc1)C(=O)N[C@@H](CCCNC(=N)N)C(=O)N1CCC[C@H]1C(=O)N(C)C	40	>3
–	–	–	–	53	–	CC(C)C[C@H](NC(=O)CNC(=O)[C@H](Cc1ccc(O)cc1)NC(=O)[C@H](CO)NC(=O)[C@H](Cc1c[nH]c2ccccc12)NC(=O)[C@@H]1CCCN1C=O)C(=O)N[C@@H](CCCNC(=N)N)C(=O)N1CCC[C@H]1C(=O)NCC(N)=O (HELM PEPTIDE1{[O=C[*:2]].P.W.S.Y.G.L.R.P.G.[am]}$$$$V2.0)	–	–
–	100	1.3 molar ratio	–	–	–	COc1ccc(COC(=O)N[C@@H](COCc2ccccc2)C(=O)N[C@@H](Cc2c[nH]c3ccccc23)C(=O)N[C@@H](CO)C(=O)N[C@@H](Cc2ccc(O)cc2)C(=O)N[C@H](Cc2ccccc2)C(=O)N[C@@H](CC(C)C)C(=O)N[C@@H](CCCNC(=N)N)C(=O)N2CCC[C@H]2C(=O)NCC(N)=O)cc1.Cl	40	>1
–	–	–	–	58	–	CC(C)C[C@H](NC(=O)CNC(=O)[C@H](Cc1ccc(O)cc1)NC(=O)[C@H](CO)NC(=O)[C@H](Cc1c[nH]c2ccccc12)NC(=O)[C@H](Cc1cnc[nH]1)NC(=O)OCc1ccccc1)C(=O)N[C@@H](CCCNC(=N)N)C(=O)N1CCC[C@H]1C(=O)NCC(N)=O (HELM PEPTIDE1{[O=C(OCc1ccccc1)[*:2]].H.W.S.Y.G.L.R.P.G.[am]}$$$$V2.0)	–	–
–	–	–	–	68	–	CC(C)C[C@H](NC(=O)CNC(=O)[C@H](Cc1ccc(O)cc1)NC(=O)[C@H](CO)NC(=O)[C@H](Cc1c[nH]c2ccccc12)NC(=O)OCc1ccccc1)C(=O)N[C@@H](CCCNC(=N)N)C(=O)N1CCC[C@H]1C(=O)NCC(N)=O.Cl (HELM PEPTIDE1{[O=C(OCc1ccccc1)[*:2]].W.S.Y.G.L.R.P.G.[am]}$$$$V2.0)	20	>1
–	–	134 molar ratio	–	–	42	CC(C)C[C@H](NC(=O)OCc1ccccc1)C(=O)N[C@@H](Cc1c[nH]c2ccccc12)C(=O)N[C@@H](CO)C(=O)N[C@@H](Cc1ccc(O)cc1)C(=O)N[C@H](CC(N)=O)C(=O)N[C@@H](CC(C)C)C(=O)N[C@@H](CCCNC(=N)N)C(=O)N1CCC[C@H]1C(=O)NCC(N)=O.Cl	0	>1
–	–	–	74	–	–	CC(C)C[C@H](NC(=O)CNC(=O)[C@H](Cc1ccc(O)cc1)NC(=O)[C@H](CO)NC(=O)[C@H](Cc1c[nH]c2ccccc12)NC(=O)[C@H](Cc1ccc(OCc2ccccc2)cc1)NC(=O)OCc1ccccc1)C(=O)N[C@@H](CCCNC(=N)N)C(=O)N1CCC[C@H]1C(=O)NCC(N)=O.Cl (Cbz-Y(Bn)WSYGLRPG-NH2)	20	>1
57	–	7 molar ratio	–	–	–	CC(C)C[C@H](NC(=O)[C@@H](CC(C)C)NC(=O)[C@H](Cc1ccc(O)cc1)NC(=O)[C@H](CO)NC(=O)[C@H](Cc1c[nH]c2ccccc12)NC(=O)[C@H](Cc1ccc(OCc2ccccc2)cc1)NC(=O)OCc1ccccc1)C(=O)N[C@@H](CCCNC(=N)N)C(=O)N1CCC[C@H]1C(=O)NCC(N)=O.Cl	0	>1

Compound	inhibition [1] [%]	inhibition [2] [%]	ED50 [3]	inhibition [6] [%]	inhibition [7] [%]	inhibition [8] [%]	inhibition (INH) (Rattus norvegicus [4]) [%]	ED50 (Rattus norvegicus [5]) [mg]
CC(C)C[C@H](NC(=O)CNC(=O)[C@H](Cc1ccc(O)cc1)NC(=O)[C@H](CO)NC(=O)[C@H](Cc1c[nH]c2ccccc12)NC(=O)[C@H](CCC(=O)NCc1ccccc1)NC(=O)OCc1ccccc1)C(=O)N[C@@H](CCCNC(=N)N)C(=O)N1CCC[C@H]1C(=O)NCC(N)=O.Cl (HELM PEPTIDE1{[O=C(OCc1ccccc1)[*:2]].E.W.S.Y.G.L.R.P.G.[am]}|CHEM1{[c1ccc(CN[*:1])cc1]}$PEPTIDE1,CHEM1,2:R3-1:R1$$$V2.0)	–	–	360 molar ratio	–	–	96	40	>1
